Hits are enriched below; roughly 2.6% of the tested compounds scored in any of these assays.
V1R ag counter: activates human V1a receptor in oxytocin agonist counter-screen. actives 0.25% (n = 320,000). P37288. AID 2797. activation, % at 3 µM. CHO-V1R cells, Fluo-8 calcium fluorescence, agonist mode; 0% DMSO, 100% 3 nM vasopressin;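 active = activation above the mean activation of all tested compounds plus 3 SD, per screening run, cut at about 20% in these data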;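 also: signal is peak over basal fluorescence ratio across a 100 second FLIPR read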
OX1R antag-1: OX1R (human) antagonism | actives 1.8% (n = 330,000) | O43613 | OX1R-expressing cells, FRET antagonist read-out | inhibition, % at 6.6 µM; in the data active = inhibition mostly above about 38%, no sharp cut-off; inactive = mostly below about 40%
Target sequence (O43613 whole entry, looked up): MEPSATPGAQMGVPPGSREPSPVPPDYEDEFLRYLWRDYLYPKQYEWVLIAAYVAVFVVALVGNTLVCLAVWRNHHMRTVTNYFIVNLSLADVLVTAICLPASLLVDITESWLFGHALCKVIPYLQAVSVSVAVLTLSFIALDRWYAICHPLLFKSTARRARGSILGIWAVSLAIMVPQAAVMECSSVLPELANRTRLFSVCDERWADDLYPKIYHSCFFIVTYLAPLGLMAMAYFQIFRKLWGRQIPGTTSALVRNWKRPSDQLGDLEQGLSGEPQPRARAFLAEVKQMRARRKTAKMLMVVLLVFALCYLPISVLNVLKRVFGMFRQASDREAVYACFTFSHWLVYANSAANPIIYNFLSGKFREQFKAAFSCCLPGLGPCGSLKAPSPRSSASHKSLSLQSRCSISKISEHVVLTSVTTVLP
OXTR agonist: human OXTR agonism; P30559; CHO-OTR cells, Fluo-8 calcium fluorescence; normalized: DMSO 0%, oxytocin 100%; activation, % at 3 µM; actives 0.32% (n = 320,000); AID 2435;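 active = activation above the mean of all tested compounds plus 3 SD, cutoff set per screening run, cut at about 20% in these data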;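 also: peak over basal fluorescence ratio from a 100 s FLIPR kinetic read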
OXTR potentiate: human OXTR potentiation | activation, % at 3 µM | actives 0.061% (n = 320,000) | P30559 | AID 2445 | CHO-OTR cells, Fluo-8 calcium fluorescence, potentiator mode; 0% = oxytocin EC15, 100% = EC100;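 active = activation above that plate's cutoff, the mean activation of tested compounds plus 3 SD, cut at about 6.6% in these data, passing the limit was not always enough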
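test system = CHO-OTR cells, human receptor | compound = single-point 3.0 µM | schedule = 6 min compound pre-incubation at room temperature, 100 s kinetic read | signal = Fluo-8 no-wash calcium dye fluorescence, excitation 470-495 nm, emission 515-575 nm | repeats = single well per compound, singlicate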
OX1R antag-2: human HCRTR1 antagonism. inhibition, % at 5 µM. actives 0.43% (n = 330,000). CHO/OX1R cells, Fluo-8 calcium fluorescence, orexin A. O43613;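 active = inhibition above its plate's threshold, mean inhibition of all tested compounds on the plate plus 3 SD, cut at about 37% in these data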
CHO parental Ca: counter-screen: ATP calcium response change in parental CHO cells; AID 463079; parental CHO-K1, ATP-induced calcium, Fluo-8 fluorescence; actives 0.63% (n = 330,000); inhibition, % at 5.6 µM;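 active = inhibition above that plate's mean sample inhibition plus 3 SD, cut at about 26% in these data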
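Test system: parental CHO cells; detection: calcium-sensitive Fluo-8 fluorescence; evaluation: percent inhibition of calcium signal; also added: ATP as calcium-mobilizing challenge; repeats: one well per compound; control set: ATP-challenged DMSO wells low, unchallenged DMSO wells high; compound: single nominal dose of 5.6 µM per compound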
Hits are given with their value; i = inactive; nt = no result shown.

SMILES	V1R ag counter	OX1R antag-1	OXTR agonist	OXTR potentiate	OX1R antag-2	CHO parental Ca
O=C(CSc1ccccc1)NC1=NCCS1	i	i	i	i	i	i
CCCN(Cc1nnc(-c2ccccc2Cl)o1)C(=O)COc1ccc(Cl)cc1	i	i	i	i	i	i
CCOc1ccc2nc(NC(=O)C(NS(=O)(=O)c3cccs3)C(C)C)sc2c1 (centres undefined)	i	i	i	i	i	i
COc1ccccc1CNC(=O)CCNS(=O)(=O)c1cccc2nsnc12	i	i	i	i	i	i
Cn1c(-c2ccc([N+](=O)[O-])cc2)nc2ccccc21	i	51	i	i	i	i
CCOC(=O)CC(NC(=O)c1cccc2c1C(=O)N(Cc1cccnc1)C2)c1ccc(OC(C)C)cc1 (centres undefined)	i	48	i	i	i	i
O=C(Nc1nnc(-c2cccs2)o1)c1cc(-c2ccccc2)nc2ccccc12	i	46	i	i	i	i
Cc1onc(-c2ccccc2)c1C(=O)NC(=S)NNC(=O)c1ccccc1O	68.0	i	65.0	i	i	i
Cc1cc(C(=O)OCC(=O)NC2(C#N)CCCCC2)c(C)o1	i	i	i	i	i	i
COc1ccc(OC)c(NC(=O)c2cc(-c3cc(C)cc(C)c3O)n[nH]2)c1	i	62	i	i	i	i
O=[N+]([O-])c1sccc1CS(=O)(=O)c1ccccc1	i	51	i	i	i	i
CC(C)(C)OC(=O)NCCCCCNC(=O)c1nc[nH]c1C(=O)NCc1ccc(CNC(=O)OC(C)(C)C)cc1	i	i	i	i	58	40
CC1CCCC(NC(=O)NC(=O)COC(=O)c2ccc(O)cc2O)C1C (centres undefined)	i	i	i	i	i	i
O=C(c1cccc(S(=O)(=O)N2CCN(c3ccc(F)cc3)CC2)c1)N1CCCC(C(F)(F)F)C1 (centres undefined)	i	i	i	i	i	37
CCNC(=O)CC1C(=O)N(c2ccc(F)cc2)C(=O)N1CCc1ccc(OC)cc1 (centres undefined)	i	i	i	i	i	i
COc1cccc(-c2ccc(SCC(=O)c3ccccc3)nn2)c1	i	i	i	i	i	i
CCC(Cc1ccccc1)NC(=O)c1cc(S(=O)(=O)N2CCCCC2)c[nH]1 (centres undefined)	i	i	i	i	i	i
CC1CN(C(=O)c2ccc(S(=O)(=O)Nc3cccc(C(F)(F)F)c3)cc2)CC(C)O1 (centres undefined)	21.4	i	25.8	i	i	i
O=C(COC(=O)c1ccc2ncsc2c1)NCc1ccccc1Cl	i	i	i	i	i	i
Cc1cnc(C(=O)OCC(=O)Nc2ccc(Oc3ccccc3)cc2)cn1	i	i	i	i	i	i
Cc1ccc(CNC(=O)C(N=C2NS(=O)(=O)c3ccccc32)C(C)C)cc1 (centres undefined)	i	i	i	i	i	i
O=C(Nc1ccc(Nc2ccccc2)cc1)c1ccc(Cl)c([N+](=O)[O-])c1	i	i	i	i	i	i
Cc1ccc(Nc2nc(N)nc(CSc3nc4ccccc4s3)n2)cc1	i	i	i	i	i	i
COc1ccc(/C=C/C(=O)NC(=S)NNC(=O)c2c(-c3ccccc3)noc2C)cc1	i	i	i	i	i	i
Cc1ccc(-c2nc3cccnc3s2)cc1NS(=O)(=O)c1cccs1	i	40.6	i	i	i	i
SMILES	V1R ag counter	OX1R antag-1	OXTR agonist	OXTR potentiate	OX1R antag-2	CHO parental Ca
CN(Cc1nc(-c2ccccc2)no1)C1CCOCC1	i	i	i	i	i	i
O=[N+]([O-])c1ccc(-n2cc(-c3ccccc3)nn2)cc1	i	i	i	i	i	i
CCOC(=O)c1c(NC(=O)Cn2cc([N+](=O)[O-])cn2)sc2c1CCC2	i	i	i	i	i	i
CC(=O)c1c(C)[nH]c(C(=O)OCCCCN2C(=O)c3ccccc3C2=O)c1C	i	45.0	i	i	62.5	74.7
c1ccc(N(c2ccccc2)c2nc(-n3ccnc3)nc(-n3ccnc3)n2)cc1	i	i	i	i	82	42
OCCCNC(=S)Nc1ccc2nc(-c3ccccn3)c(-c3ccccn3)nc2c1	i	75	i	i	i	i
OC(COc1ccccc1F)CN1CCC(Cc2ccccc2)CC1 (centres undefined)	i	i	i	i	i	i
COc1ccc(NC(=O)c2cc(-c3cc(Cl)ccc3O)n[nH]2)c(OC)c1	i	42	i	i	i	i
Brc1ccc2c(c1)CN1CCCC1=N2	i	i	i	i	i	i
COc1cc(NC(=O)CN2C(=O)NC(CC(C)C)C2=O)cc(OC)c1OC (centres undefined)	i	i	i	i	i	i
COc1ccc2sc(-c3ccc(N(C)C)cc3)c(C#CCCO)c2c1	i	51.2	i	i	i	i
N#Cc1cccc(NC(=O)COc2ccc(-n3ccnc3)cc2)c1	i	i	i	i	i	23
COc1cc(NC(=S)NCCC(c2ccccc2)c2ccccc2)c(OC)cc1Cl	i	57.7	i	i	i	i
Cc1ccc(S(=O)(=O)N2CCOCC2)cc1C(=O)NCCc1ccc(Cl)cc1	i	i	i	i	i	i
CCc1ccc(/C=N/Nc2ncnc3nc[nH]c23)cc1	i	i	i	i	i	i
COc1ccc2c(c1)NC(c1ccc(N(C)C)cc1)c1cccn1-2 (centres undefined)	i	67	i	i	i	i
COc1cc(C2C(C#N)=C(N)OC3=C2C(=O)CC(C)(C)C3)ccc1OCCN1CCOCC1 (centres undefined)	i	i	i	i	i	i
Cc1ccc2cc(C)c3nnc(SCC(=O)c4cccs4)n3c2c1C	i	45	i	i	i	i
N#CC1=C(N)Oc2cc(O)c(Cl)cc2C1c1ccccc1F (centres undefined)	i	i	25	i	i	30
O=C(Cn1nc(-c2ccccc2)ccc1=O)NCc1ccc2c(c1)OCO2	i	72	i	i	i	i
COc1ccccc1/C=C/C(=O)OCc1nc2ccccc2c(=O)[nH]1	i	46	i	i	i	i
CC(=O)N1CCN(c2ccc(Oc3ccc([N+](=O)[O-])c(C(F)(F)F)c3)cc2)CC1	i	i	i	i	i	43.7
CC(C)Cn1c(N)c(C(=O)COC(=O)Cc2cccc(C(F)(F)F)c2)c(=O)n(C)c1=O	i	i	i	i	i	55
O=C(c1cccc([N+](=O)[O-])c1)c1ccc2c(c1)C(=O)NC2=O	i	54	i	i	i	i
O=C(Nc1ccc(-n2nncc2-c2ccco2)cc1)c1cc2ccccc2oc1=O	i	i	i	i	i	54
CSc1ccc(C(=O)C2CCCN(C(=O)c3nonc3C)C2)cc1 (centres undefined)	i	i	i	i	i	i
COCCn1c(SCC(=O)Nc2ccc(OC)c(S(N)(=O)=O)c2)nc2ccccc2c1=O	i	i	i	i	i	i

Source: PubChem (The Scripps Research Institute Molecular Screening Center)
